Results from ChEMBL document CHEMBL1128459, “Characterization of potent and selective antagonists at postsynaptic 5-HT1A receptors in a series of N4-substituted arylpiperazines” (J Med Chem, 1995).

Key:
[1] = biological target: 5-hydroxytryptamine receptor 1B (Rattus norvegicus, UniProt P28564); experiment: Binding affinity at 5-hydroxytryptamine 1B receptor
Outline: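 Rat frontal cortex membranes (1/40 wt/vol) were homogenized in 50 mM Tris pH 7.7 with pargyline, 4 mM CaCl2 and 0.1% ascorbic acid, then preincubated for 30 min at 37 °C. Labelled with 2.0 nM [3H]-5-HT, with 100 nM 8-OH-DPAT and 100 nM mesulergine masking 5-HT1A/5-HT2A sites; 5-CT defined nonspecific binding.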

Rattus norvegicus [2] = experiment: Compound after subcutaneous administration was evaluated for antagonist activity against hypothermia induced by 8-hydroxy -DPAT in rat; type: functional; details: sc, read-out: ID50 (the source's name)
Outline: (§1)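 Male Wistar rats (200-220 g) had rectal temperature taken, then received the test drug sc in distilled water (1.0 mL/kg). After 30 min they got 8-OH-DPAT 0.16 mg/kg sc, and temperature was remeasured 30 min later. Change from basal was scored.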

Rattus norvegicus [3] = organism: Rattus norvegicus; experiment: Maximum antagonist effect (% effect) expressed relative to 8-hydroxy-DPAT (100%); type: functional
Outline: (§2)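 In the rat rectal-temperature model (sc dosing, 8-OH-DPAT 0.16 mg/kg sc for antagonism), the maximal percentage of induced hypothermia (agonist) and of block of 8-OH-DPAT hypothermia (antagonist) was recorded. Each value is given with the dose at which it was reached.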

Rattus norvegicus [4] = experiment: Minimum effective agonist dose administered subcutaneously; type: functional; details: sc, read-out: MED
Outline: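 Male Wistar rats (200-220 g) were given the test drug alone sc in water (1.0 mL/kg), with vehicle reinjected at 30 min. Rectal temperature change from basal was measured 60 min after the first injection. MED for hypothermia was set against vehicle by ANOVA with Dunnett's test, P < 0.05.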

[5] = Ratio of MED (agonist) to that of MED (antagonist) values.; type: functional
Outline: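 The MED for inducing hypothermia alone was divided by the MED for blocking 8-OH-DPAT (0.16 mg/kg sc) hypothermia. Both MEDs came from sc dosing in male Wistar rats and were tested against vehicle by ANOVA with Dunnett's test, P < 0.05.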

[6] = biological target: D(2) dopamine receptor (Rattus norvegicus) (UniProt P61169)
Rattus norvegicus [7] = organism: Rattus norvegicus; experiment: Maximum agonist effect (% effect) expressed relative to 8-hydroxy-DPAT (100%); type: functional; outline: as §2
Rattus norvegicus [8] = experiment: Minimum effective antagonist dose administered subcutaneously; type: functional; details: sc, read-out: MED; outline: as §1
[9] = biological target: T1, 5-hydroxytryptamine receptor 1A (Rattus norvegicus, UniProt P19327); experiment: Binding affinity at 5-hydroxytryptamine 1A receptor
T1 sequence (P19327 whole entry): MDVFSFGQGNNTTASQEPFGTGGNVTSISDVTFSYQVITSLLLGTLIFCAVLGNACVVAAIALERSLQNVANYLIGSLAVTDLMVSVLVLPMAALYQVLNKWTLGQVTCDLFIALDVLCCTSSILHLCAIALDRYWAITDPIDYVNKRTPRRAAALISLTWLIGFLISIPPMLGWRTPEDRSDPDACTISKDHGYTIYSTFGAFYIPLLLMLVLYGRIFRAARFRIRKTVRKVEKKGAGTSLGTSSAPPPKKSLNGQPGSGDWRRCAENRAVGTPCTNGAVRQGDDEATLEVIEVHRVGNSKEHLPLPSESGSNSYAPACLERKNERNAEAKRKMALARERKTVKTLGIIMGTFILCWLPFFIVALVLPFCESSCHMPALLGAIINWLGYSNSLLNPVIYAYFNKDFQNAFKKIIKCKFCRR
Outline: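 Rat hippocampal membranes (1/100 wt/vol) in 50 mM Tris pH 7.7 with 4 mM CaCl2, 0.1% ascorbic acid and pargyline. Membranes were spun at 25000g, preincubated 30 min at 37 °C and respun, then incubated with 0.4 nM [3H]-8-OH-DPAT for 30 min at 25 °C. 5-HT defined nonspecific binding, and samples were filtered on PEI-soaked GF/B. IC50 came from regression; pKi = −log[IC50/(1+[L]/Kd)].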

D(2) dopamine receptor = D(2) dopamine receptor (Rattus norvegicus, UniProt P61169); experiment: In vitro binding affinity towards Dopamine receptor D2 in rat striatum was determined using [3H]-spiperone as radioligand; type: tissue-based
Outline: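 Rat striatal membranes (1/300 wt/vol), no preincubation, in 50 mM Tris pH 7.4 with CaCl2, ascorbic acid, 5 mM KCl, 1 mM MgCl2 and 120 mM NaCl. Ligand 0.2 nM [3H]spiperone, with 100 nM ketanserin masking 5-HT2A sites; raclopride defined nonspecific binding. Incubation 30 min at 37 °C, then filtration. pKi derived from regression-based IC50.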

Sequence of D(2) dopamine receptor (Rattus norvegicus) (P61169 whole entry): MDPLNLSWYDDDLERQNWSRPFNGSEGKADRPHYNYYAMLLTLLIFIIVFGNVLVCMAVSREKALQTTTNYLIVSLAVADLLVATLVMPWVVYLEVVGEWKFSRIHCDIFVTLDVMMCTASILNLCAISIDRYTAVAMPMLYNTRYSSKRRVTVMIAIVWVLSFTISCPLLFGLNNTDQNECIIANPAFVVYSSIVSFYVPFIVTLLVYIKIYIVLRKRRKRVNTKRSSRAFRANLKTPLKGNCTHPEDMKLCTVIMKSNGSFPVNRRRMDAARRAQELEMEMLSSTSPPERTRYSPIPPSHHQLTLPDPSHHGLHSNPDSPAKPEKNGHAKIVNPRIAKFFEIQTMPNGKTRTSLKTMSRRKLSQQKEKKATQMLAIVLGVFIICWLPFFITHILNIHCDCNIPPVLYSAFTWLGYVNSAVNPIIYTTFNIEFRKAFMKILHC
Sequence of 5-hydroxytryptamine receptor 1B (P28564 whole entry): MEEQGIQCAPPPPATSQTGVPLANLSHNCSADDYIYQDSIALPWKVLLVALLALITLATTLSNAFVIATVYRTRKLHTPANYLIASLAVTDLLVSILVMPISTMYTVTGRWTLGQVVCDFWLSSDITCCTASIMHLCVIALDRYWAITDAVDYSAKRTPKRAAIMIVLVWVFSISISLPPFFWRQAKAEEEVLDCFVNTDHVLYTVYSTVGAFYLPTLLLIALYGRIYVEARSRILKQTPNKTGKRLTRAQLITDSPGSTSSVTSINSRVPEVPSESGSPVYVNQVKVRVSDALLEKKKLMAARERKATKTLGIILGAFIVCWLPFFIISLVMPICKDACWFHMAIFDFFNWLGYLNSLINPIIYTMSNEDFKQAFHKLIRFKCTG
Sequence of D(2) dopamine receptor (P61169 whole entry): as the sequence (P61169 whole entry) above

SMILES | Ki [1] | ED50 (Rattus norvegicus [2]) | Max effect (Rattus norvegicus [3]) | minimal effective dose (Rattus norvegicus [4]) | Ratio [5] | ID50 [6] | Max effect (Rattus norvegicus [7]) | minimal effective dose (Rattus norvegicus [8]) | Ki [9] | Ki (D(2) dopamine receptor)
c1ccc2c(c1)CC2CCN1CCN(c2cccc3c2OCCCO3)CC1 (stereo not given) | 562 nM | 2.68 mg/kg | 72% | 40 mg/kg | 32 | 30 mg/kg | 31% | 1.25 mg/kg | 1.15 nM | –
c1ccc2c(c1)CC2CCCN1CCN(c2cccc3c2OCCO3)CC1 (stereo not given) | 646 nM | 0.18 mg/kg | 75% | 10 mg/kg | 62.5 | 1.7 mg/kg | 100% | 0.16 mg/kg | 0.447 nM | –
c1ccc2c(c1)CC2CN1CCN(c2cccc3c2OCCCO3)CC1 (stereo not given) | – | 0.32 mg/kg | 91% | > 10 mg/kg | > 15.8 | > 40 mg/kg | 76% | 0.63 mg/kg | 7.94 nM | –
c1ccc2c(c1)CCC2CCCN1CCN(c2cccc3c2OCCO3)CC1 (stereo not given) | 204 nM | 0.29 mg/kg | 81% | 10 mg/kg | 62.5 | > 40 mg/kg | 100% | 0.16 mg/kg | 0.617 nM | –
Clc1cccc2c1CC2CCCN1CCN(c2cccc3c2OCCO3)CC1 (stereo not given) | 1100 nM | 3.09 mg/kg | 60% | > 10 mg/kg | > 15.8 | 40 mg/kg | 15% | 0.63 mg/kg | 3.72 nM | –
c1ccc2c(c1)CC2CN1CCN(c2cccc3c2OCCO3)CC1 (stereo not given) | 214 nM | 0.67 mg/kg | 85% | 10 mg/kg | 15.8 | > 40 mg/kg | 100% | 0.63 mg/kg | 1.78 nM | –
c1ccc2c(c1)CC(CCN1CCN(c3cccc4c3OCCO4)CC1)C2 | 692 nM | 0.27 mg/kg | 100% | 10 mg/kg | 62.5 | 5.9 mg/kg | 50% | 0.16 mg/kg | – | –
COc1ccccc1N1CCN(CCN2C(=O)CC3(CCCC3)CC2=O)CC1 [BMY-7378] | > 10000 nM | 1.6 mg/kg | 64% | 2.5 mg/kg | – | 0.65 mg/kg | 53% | 1.25 mg/kg | – | 17.4 nM
c1ccc2c(c1)CC(CN1CCN(c3cccc4c3OCCO4)CC1)C2 | 490 nM | 0.55 mg/kg | 87% | > 10 mg/kg | > 15.8 | > 40 mg/kg | 0% | 0.63 mg/kg | 2.82 nM | –
COc1cc2c(cc1OC)C(CCN1CCN(c3cccc4c3OCCO4)CC1)C2 (stereo not given) | 794 nM | 1.41 mg/kg | 96% | > 40 mg/kg | > 32 | > 40 mg/kg | 4% | 1.25 mg/kg | 3.16 nM | –
c1ccc2c(c1)CCCC2CCN1CCN(c2cccc3c2OCCO3)CC1 (stereo not given) | 708 nM | 0.4 mg/kg | 70% | > 2.5 mg/kg | > 15.6 | 40 mg/kg | 8% | 0.16 mg/kg | 2.75 nM | –
COc1cc2nc(N3CCN(C(=O)c4ccco4)CC3)nc(N)c2cc1OC | – | – | – | – | – | > 10 mg/kg | – | – | – | –
c1ccc2c(c1)CC2CN1CCN(c2cccc3ccoc23)CC1 (stereo not given) | 912 nM | 1.12 mg/kg | 96% | > 10 mg/kg | > 4 | – | 15% | 2.5 mg/kg | 7.94 nM | –
Fc1cccc2c1CC2CN1CCN(c2cccc3c2OCCO3)CC1 (stereo not given) | 316 nM | 2.51 mg/kg | 61% | > 10 mg/kg | > 15.8 | > 40 mg/kg | 19% | 0.63 mg/kg | 1.78 nM | –
C1=C(CCN2CCN(c3cccc4c3OCCO4)CC2)c2ccccc2C1 | 251 nM | 0.45 mg/kg | 94% | > 2.5 mg/kg | > 4 | > 40 mg/kg | 21% | 0.63 mg/kg | 0.794 nM | –
C1=C(CCN2CCN(c3cccc4c3OCCO4)CC2)Cc2ccccc21 | 933 nM | 0.36 mg/kg | 81% | 10 mg/kg | 32.2 | – | 76% | 0.31 mg/kg | 0.537 nM | –
c1ccc2c(c1)CCCCC2CCN1CCN(c2cccc3c2OCCO3)CC1 (stereo not given) | 776 nM | 4.26 mg/kg | 96% | > 10 mg/kg | > 2 | > 10 mg/kg | 9% | 5 mg/kg | 6.61 nM | –
c1cc2c(c(N3CCNCC3)c1)OCCO2 [ELTOPRAZINE] | – | > 40 mg/kg | 0% | 2.5 mg/kg | < 0.06 | – | 100% | > 40 mg/kg | – | –
C1=C(CCN2CCN(c3cccc4c3OCCO4)CC2)c2ccccc2CCC1 | 380 nM | 5.02 mg/kg | 55% | > 40 mg/kg | > 16 | 40 mg/kg | 33% | 2.5 mg/kg | 3.16 nM | –
C1=C(CCN2CCN(c3cccc4c3OCCO4)CC2)c2ccccc2CC1 | 229 nM | 0.4 mg/kg | 100% | > 40 mg/kg | > 63.5 | > 40 mg/kg | 14% | 0.63 mg/kg | 2 nM | –
COc1ccc2c(c1)C(CCN1CCN(c3cccc4c3OCCO4)CC1)C2 (stereo not given) | 316 nM | 0.48 mg/kg | 95% | 10 mg/kg | 15.8 | > 40 mg/kg | 35% | 0.63 mg/kg | 1.26 nM | –
c1ccc2c(c1)CC2CCCN1CCN(c2cccc3c2OCCCO3)CC1 (stereo not given) | 617 nM | 0.27 mg/kg | 85% | > 2.5 mg/kg | > 15.6 | – | 21% | 0.16 mg/kg | 0.794 nM | –
c1ccc2c(c1)CC(CCCN1CCN(c3cccc4c3OCCO4)CC1)C2 | 1860 nM | 0.47 mg/kg | 70% | 40 mg/kg | 63.5 | > 40 mg/kg | 40% | 0.63 mg/kg | 1.26 nM | –
